Test results: ChEMBL document CHEMBL2321876
Active and inactive are the calls of the source. The rule behind the calls is not given here.

Legend:
Acinetobacter baumannii [1] = experiment: Antibacterial activity against Acinetobacter baumannii ATCC 19606 using iron-replete M9 minimal media after 15 hrs by broth microdilution assay; assay type: functional, organism-based; conditions: ATCC 19606 = CIP 70.34 = JCM 6841
How it was run: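 ATCC 19606 grown overnight at 30 °C on LB agar, washed twice in dipyridyl-containing M9/casamino acids medium, then diluted to A600 0.0003 in M9 minimal medium with 0.2% casamino acids plus 200 μM FeCl3. Inhibitors from DMSO at 100 μM final, in triplicate. Controls were tetracycline (100 ng/mL) and 1% DMSO. Incubated at 30 °C, A600 measured at 15 h.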

[2] = Displacement of Fl-Sal-AMS from Mycobacterium tuberculosis MbtA expressed in Escherichia coli after 30 mins by fluorescence polarization assay
Acinetobacter baumannii [3] = experiment: Antibacterial activity against Acinetobacter baumannii ATCC 19606 using iron-deficient M9 minimal media after 15 hrs by broth microdilution assay; assay type: functional, organism-based; conditions: ATCC 19606 = CIP 70.34 = JCM 6841
How it was run: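 ATCC 19606 grown overnight at 30 °C on LB agar, washed twice and resuspended in M9 minimal medium with 0.2% casamino acids and 200 μM dipyridyl. Inoculated at A600 0.0003 in this medium plus 1 μM FeCl3. Inhibitors from DMSO at 100 μM final, in triplicate. Tetracycline (100 ng/mL) and 1% DMSO as controls. Incubated at 30 °C; A600 read at 15 h.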

[4] = Displacement of Fl-Sal-AMS from Acinetobacter baumanni BasE expressed in Escherichia coli after 30 mins by fluorescence polarization assay; design: species or system Acinetobacter baumannii; conditions: read-out: Kd

| Compound | Activity (Acinetobacter baumannii [1]) | Kd [2] [µM] | Activity (Acinetobacter baumannii [3]) | Kd [4] [nM] |
| --- | --- | --- | --- | --- |
| C=Cc1cc(C(=O)O)c2cnn(Cc3ccncc3)c2n1 | inactive | > 100 | inactive | 1900 |
| O=C(O)c1cc(-c2ccccc2O)nc2c1cnn2Cc1ccncc1 | inactive | 6.5 | inactive | 255 |
| Cc1ccc(-c2cc(C(=O)O)c3cnn(Cc4ccncc4)c3n2)cc1 | inactive | 1.44 | inactive | 212 |
| Cc1ccc(-c2cc(C(=O)O)c3cnn(Cc4ccncc4)c3n2)s1 | inactive | 2.6 | inactive | 7.6 |
| O=C(O)c1cc(-c2ccccc2)nc2c1cnn2Cc1ccc(O)cc1 | inactive | > 100 | inactive | 556 |
| O=C(O)c1cc(/C=C/c2ccccc2)nc2c1cnn2Cc1ccncc1 | inactive | 5.1 | inactive | 280 |
| O=C(O)c1cc(-c2ccc(F)cc2F)nc2c1cnn2Cc1ccncc1 | inactive | 8 | inactive | 42.6 |
| O=C(O)c1cc(-c2cccs2)nc2c1cnn2Cc1ccncc1 | inactive | 6.68 | inactive | 443 |
| COc1ccc(COc2ccc(-c3cc(C(=O)O)c4cnn(Cc5ccncc5)c4n3)cc2)cc1 | inactive | 5.8 | inactive | 44.5 |
| O=C(O)c1cc(-c2cccc(-c3ccccc3)c2)nc2c1cnn2Cc1ccncc1 | inactive | 3.6 | inactive | 164 |
| CC(C)NC(=O)c1cc(-c2ccccc2)nc2c1cnn2Cc1ccncc1 | inactive | > 100 | inactive | 164 |
| O=C(O)c1cc(-c2ccc3[nH]ccc3c2)nc2c1cnn2Cc1ccncc1 | inactive | 2.9 | inactive | 61.8 |
| CCCCCCCCOc1ccc(-c2cc(C(=O)O)c3cnn(Cc4ccncc4)c3n2)cc1 | inactive | > 50 | inactive | 191 |
| O=C(O)c1cc(-c2ccccc2)cc2c1cnn2Cc1ccncc1 | inactive | 27.6 | inactive | 84.8 |
| O=C(O)c1cc(-c2ccco2)nc2c1cnn2Cc1ccncc1 | inactive | 19.5 | inactive | 342 |
| O=C(O)c1cc(-c2ccc(O)cc2)nc2c1cnn2Cc1ccncc1 | inactive | 3.7 | inactive | 8.85 |
| O=C(O)c1cc(C#Cc2ccccc2)nc2c1cnn2Cc1ccncc1 | inactive | 3 | inactive | 421 |
| CN(C)c1ccc(-c2cc(C(=O)O)c3cnn(Cc4ccncc4)c3n2)cc1 | inactive | 1.7 | inactive | 628 |
| O=C(O)c1cc(-c2ccc(CO)cc2)nc2c1cnn2Cc1ccncc1 | inactive | 3.7 | inactive | 247 |
| CCNC(=O)c1cc(-c2ccccc2)nc2c1cnn2Cc1ccncc1 | inactive | > 50 | inactive | 908 |
| Cc1ccsc1-c1cc(C(=O)O)c2cnn(Cc3ccncc3)c2n1 | inactive | 19.2 | inactive | 340 |
| OCc1cc(-c2ccccc2)nc2c1cnn2Cc1ccncc1 | inactive | 16.8 | inactive | 102 |
| Cc1csc(-c2cc(C(=O)O)c3cnn(Cc4ccncc4)c3n2)c1 | inactive | 2.54 | inactive | 86.9 |
| CC(=O)Nc1ccc(-c2cc(C(=O)O)c3cnn(Cc4ccncc4)c3n2)cc1 | inactive | 4.2 | inactive | 747 |
| O=C(O)c1cc(-c2cccc(Cl)c2)nc2c1cnn2Cc1ccncc1 | inactive | 4.6 | inactive | 26 |
| O=C(O)c1cc(NCc2ccccc2)nc2c1cnn2Cc1ccncc1 | inactive | 6.02 | inactive | 2320 |

| Compound | Activity (Acinetobacter baumannii [1]) | Kd [2] [µM] | Activity (Acinetobacter baumannii [3]) | Kd [4] [nM] |
| --- | --- | --- | --- | --- |
| O=C(O)c1cc(-c2ccccc2)cc2nn(Cc3ccncc3)cc12 | inactive | 58 | inactive | 66400 |
| O=C(O)c1cc(-c2cccnc2)nc2c1cnn2Cc1ccncc1 | inactive | 16.8 | inactive | 132 |
| C#Cc1cc(C(=O)O)c2cnn(Cc3ccncc3)c2n1 | inactive | 18.5 | inactive | 2040 |
| O=C(O)c1cc(-c2cn[nH]c2)nc2c1cnn2Cc1ccncc1 | inactive | 27.9 | inactive | 2300 |
| O=C(O)c1cc(-c2cncnc2)nc2c1cnn2Cc1ccncc1 | inactive | 13.6 | inactive | 583 |
| COc1cc(-c2cc(C(=O)O)c3cnn(Cc4ccncc4)c3n2)ccc1C(=O)O | inactive | 49.9 | inactive | 1700 |
| O=C(NC1CC1)c1cc(-c2ccccc2)nc2c1cnn2Cc1ccncc1 | inactive | > 100 | inactive | 150 |
| CN(C)C(=O)c1cc(-c2ccccc2)nc2c1cnn2Cc1ccncc1 | inactive | > 50 | inactive | 334 |
| O=C(O)c1cc(-c2ccccc2)cc2c1ccn2Cc1ccncc1 | inactive | 161 | inactive | 52200 |
| O=C(O)c1cc(-c2cccc3cccnc23)nc2c1cnn2Cc1ccncc1 | inactive | 22.5 | inactive | 776 |
| Nc1cc(-c2ccccc2)nc2c1cnn2Cc1ccncc1 | inactive | 36.4 | inactive | 200 |
| Nc1ccc(-c2cc(C(=O)O)c3cnn(Cc4ccncc4)c3n2)cc1 | inactive | 4.08 | inactive | 78.2 |
| Cc1cccc(-c2cc(C(=O)O)c3cnn(Cc4ccncc4)c3n2)c1 | inactive | 7.4 | inactive | 158 |
| O=C(O)c1cc(-c2ccc(F)cc2)nc2c1cnn2Cc1ccncc1 | inactive | 1.89 | inactive | 28 |
| O=C(O)c1cc(NCCCO)nc2c1cnn2Cc1ccncc1 | inactive | 97.7 | inactive | 2460 |
| O=C(O)c1cc(-c2ccccc2Cl)nc2c1cnn2Cc1ccncc1 | inactive | > 100 | inactive | 2480 |
| NC(=O)c1cc(-c2ccccc2)nc2c1cnn2Cc1ccncc1 | inactive | 8.57 | inactive | 66.8 |
| COc1ccc(-c2cc(C(=O)O)c3cnn(Cc4ccncc4)c3n2)cc1 | inactive | 3.23 | inactive | 78.2 |
| CNC(=O)c1cc(-c2ccccc2)nc2c1cnn2Cc1ccncc1 | inactive | > 50 | inactive | 420 |
| O=C(O)c1cc(-c2ccc(-c3ccc(Br)cc3)cc2)nc2c1cnn2Cc1ccncc1 | inactive | 19.7 | inactive | 181 |
| O=C(O)c1cc(-c2ccc(-c3ccccc3)cc2)nc2c1cnn2Cc1ccncc1 | inactive | 3.5 | inactive | 125 |
| O=C(O)c1ccc(-c2cc(C(=O)O)c3cnn(Cc4ccncc4)c3n2)cc1 | inactive | 6.1 | inactive | 776 |
| CCCCCCCCCCCCOc1ccc(-c2cc(C(=O)O)c3cnn(Cc4ccncc4)c3n2)cc1 | inactive | > 50 | inactive | 28400 |
| Cc1ccccc1-c1cc(C(=O)O)c2cnn(Cc3ccncc3)c2n1 | inactive | > 100 | inactive | 2150 |
| O=C(O)c1cc(-c2cncc3ccccc23)nc2c1cnn2Cc1ccncc1 | inactive | > 100 | inactive | 7730 |
| CCCNC(=O)c1cc(-c2ccccc2)nc2c1cnn2Cc1ccncc1 | inactive | > 50 | inactive | 249 |
